From ChEMBL document CHEMBL3751737, “Synthesis, antibacterial and cytotoxic activities of new biflorin-based hydrazones and oximes” (2016) come the findings set out here.

As usually defined, the MIC is the lowest concentration found to suppress growth.

Converted amounts (≈) assume the structure as drawn. The source made the active and inactive calls. The rule behind the calls is not given here.

Type in all cases: functional
Assay [1] has as its system Staphylococcus aureus. Briefly: Antibacterial activity against Staphylococcus aureus ATCC 25923 after 24 hrs by broth microdilution method. The essentials: (§1)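 Broth microdilution in BHI following CLSI M100-S16. Strains were activated in BHI for 24 h at 35 ± 2 °C, adjusted to 0.5 McFarland, and diluted to a final inoculum of 5 x 10^5 CFU/mL. Samples were dissolved in water/DMSO and tested at final 512-8 µg/mL, in triplicate. Plates were incubated 24 h at 35 ± 2 °C, then 0.01% resazurin was added. MIC was the lowest concentration preventing the visual blue-to-red change. Amikacin, gentamicin and neomycin served as positive controls.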
On the technique in general: In broth dilution the organism is exposed to a series of concentrations in liquid medium.

For assay [2], the system named is Escherichia coli. As to the kind of experiment: Antibacterial activity against Escherichia coli ATCC 10536 after 24 hrs by broth microdilution method. The essentials:
as §1

The test system of assay [3] is Proteus vulgaris. As to the kind of experiment: Antibacterial activity against Proteus vulgaris ATCC 13315 after 24 hrs by broth microdilution method. The essentials: as §1
Assay [4] relates to Staphylococcus aureus. Briefly: Antibacterial activity against Staphylococcus aureus 358 after 24 hrs by broth microdilution method. In a few lines:
as §1

In assay [5] the test system is Escherichia coli. As to the kind of experiment: Antibacterial activity against Escherichia coli 27 after 24 hrs by broth microdilution method. The essentials: as §1
The subject of assay [6] is Enterococcus faecalis. Briefly: Antibacterial activity against Enterococcus faecalis ATCC 4083 after 24 hrs by broth microdilution method. In a few lines:
as §1

Assay [7] concerns SF-295. As to the kind of experiment: (§2) Cytotoxicity against human SF295 cells assessed as growth inhibition at 5 ug/ml after 72 hrs by MTT assay. In a few lines: (§3)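 Cells were grown in RPMI 1640 with 10% FBS and 1% antibiotic at 37 °C under 5% CO2, and seeded at 0.1 x 10^6 cells/mL. Samples were dissolved in DMSO and tested at 5 µg/mL for 72 h. MTT was added for 3 h, the precipitate was dissolved in DMSO, and absorbance was read at 595 nm. Potential was rated on an intensity scale.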

The subject of assay [8] is OVCAR-8. Briefly: (§4) Cytotoxicity against human OVCAR8 cells assessed as growth inhibition at 5 ug/ml after 72 hrs by MTT assay. In a few lines:
as §3

The subject of assay [9] is HCT-116. Briefly: (§5) Cytotoxicity against human HCT116 cells assessed as growth inhibition at 5 ug/ml after 72 hrs by MTT assay. The essentials:
(§6)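 Cells were maintained in RPMI 1640 with 10% FBS and 1% antibiotic at 37 °C under 5% CO2. Samples were dissolved in DMSO and tested at a single 5 µg/mL for 72 h. Viability was read by MTT: 3 h incubation, formazan dissolved in DMSO, absorbance at 595 nm. Results were graded on an intensity scale.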

The test system of assay [10] is Escherichia coli. As to the kind of experiment: Antibacterial activity against Escherichia coli ATCC 25922 after 24 hrs by broth microdilution method. The note with it: ATCC 25922, 24 h.
The subject of assay [11] is Staphylococcus aureus. As to the kind of experiment: Antibacterial activity against Staphylococcus aureus ATCC 6538 after 24 hrs by broth microdilution method. The note with it: ATCC 6538, 24 h.
In assay [12] the test system is Bacillus cereus. Briefly: Antibacterial activity against Bacillus cereus ATCC 33018 after 24 hrs by broth microdilution method. The note with it: ATCC 33018, 24 h.
The test system of assay [13] is Shigella flexneri. As to the kind of experiment: Antibacterial activity against Shigella flexneri ATCC 12022 after 24 hrs by broth microdilution method. The note with it: ATCC 12022, 24 h.
Assay [14] can be described thus: as §2. The note with it: SF-295, 72 h, read-out: GI. The essentials: as §3
A short description of assay [15]: as §4. The note with it: OVCAR-8, 72 h, read-out: GI. The essentials:
as §3

Assay [16] is described as follows: as §5. The note with it: HCT-116, 72 h, read-out: GI. In a few lines: as §6
Assay [17] has as its system Pseudomonas aeruginosa. Briefly: Antibacterial activity against Pseudomonas aeruginosa ATCC 15442 after 24 hrs by broth microdilution method. The note with it: ATCC 15442, 24 h.
For assay [18], the system named is Vibrio cholerae. Briefly: Antibacterial activity against Vibrio cholerae ATCC 15748 after 24 hrs by broth microdilution method. The note with it: ATCC 15748, 24 h.
The test system of assay [19] is Aeromonas caviae. As to the kind of experiment: Antibacterial activity against Aeromonas caviae ATCC 15468 after 24 hrs by broth microdilution method. The note with it: ATCC 15468, 24 h.
Assay [20] relates to Staphylococcus aureus. Briefly: Antibacterial activity against Staphylococcus aureus ATCC 12624 after 24 hrs by broth microdilution method. The note with it: ATCC 12624, 24 h.
Assay [21] deals with Staphylococcus aureus. As to the kind of experiment: Antibacterial activity against Staphylococcus aureus ATCC 12692 after 24 hrs by broth microdilution method. The note with it: ATCC 12692, 24 h.
Assay [22] has as its system Klebsiella pneumoniae. Briefly: Antibacterial activity against Klebsiella pneumoniae ATCC 10031 after 24 hrs by broth microdilution method. The note with it: ATCC 10031, 24 h.
For assay [23], the system named is Listeria monocytogenes. As to the kind of experiment: Antibacterial activity against Listeria monocytogenes ATCC 19117 after 24 hrs by broth microdilution method. The note with it: ATCC 19117, 24 h.
The mark [24] stands for this setting: Staphylococcus aureus, 358, 24 h.

As to GENTAMICIN, the MIC in assay [1] amounted to 32 µg/mL; in assay [2], 128 µg/mL; in assay [3], 64 µg/mL; in assay [4], 8 µg/mL; in assay [5] it was 512 µg/mL; in assay [6] it was 32 µg/mL.

Turning to `CO/N=C1\C(=O)C(C)=C2OC=C(CCC=C(C)C)c3ccc(C)c1c32`, the “growth inhibition (GI)” value in [7], in assay [8] and in [9] was “inactive” throughout. The MIC in assay [1] (ATCC 25923, 24 h) was 32 µg/mL (≈ 94.8 µM); in assay [2] (ATCC 10536, 24 h) it was not below 1020 µg/mL; in assay [3] (ATCC 13315, 24 h), 64 µg/mL (≈ 190 µM); in [4] (setting [24]), 64 µg/mL (≈ 190 µM); in assay [5] (Escherichia coli, 27, 24 h) it was 128 µg/mL (≈ 379 µM); in [6] (ATCC 4083, 24 h), 32 µg/mL (≈ 94.8 µM).

Consider `CC(C)=CCCC1=COC2=C(C)C(=O)/C(=N\O)c3c(C)ccc1c32`, for which the “growth inhibition (GI)” value in assay [7], in assay [8] and in [9] was “inactive” throughout. Besides, the MIC in [1] (ATCC 25923, 24 h) is 256 µg/mL (≈ 792 µM); in [2] (ATCC 10536, 24 h) it was not below 1020 µg/mL; in assay [3] (ATCC 13315, 24 h), 512 µg/mL (≈ 1580 µM); in assay [4] (setting [24]) it was not below 1020 µg/mL; in assay [5] (Escherichia coli, 27, 24 h), 512 µg/mL (≈ 1580 µM); in [6] (ATCC 4083, 24 h), 256 µg/mL (≈ 792 µM).

As to `CC(C)=CCCC1=COC2=C(C)C(=O)/C(=N\Nc3ccc([N+](=O)[O-])cc3[N+](=O)[O-])c3c(C)ccc1c32`, the “growth inhibition (GI)” value in assay [7], in assay [8] and in [9] was “inactive” in each case. Further, the MIC in [1] (ATCC 25923, 24 h) was 512 µg/mL (≈ 1050 µM); in assay [2] (ATCC 10536, 24 h) it was 512 µg/mL (≈ 1050 µM); in assay [3] (ATCC 13315, 24 h), 512 µg/mL (≈ 1050 µM); in assay [4] (setting [24]), 512 µg/mL (≈ 1050 µM); in [5] (Escherichia coli, 27, 24 h), not below 1020 µg/mL; in assay [6] (ATCC 4083, 24 h) it was 512 µg/mL (≈ 1050 µM).

Turning to `NCC1O[C@H](O[C@H]2[C@@H](O)[C@H](O[C@H]3[C@H](O)[C@@H](N)C[C@@H](N)[C@@H]3O[C@H]3O[C@H](CN)[C@@H](O)[C@H](O)[C@H]3N)O[C@@H]2CO)[C@H](N)[C@@H](O)[C@@H]1O` (some centres not stated), the MIC in [1] (ATCC 25923, 24 h) was determined as 32 µg/mL (≈ 52.1 µM); in assay [2] (ATCC 10536, 24 h) it was 512 µg/mL (≈ 833 µM); in assay [3] (ATCC 13315, 24 h), 512 µg/mL (≈ 833 µM); in assay [4] (setting [24]), 32 µg/mL (≈ 52.1 µM); in [5] (Escherichia coli, 27, 24 h), 128 µg/mL (≈ 208 µM); in assay [6] (ATCC 4083, 24 h), 128 µg/mL (≈ 208 µM).

For `NCC[C@H](O)C(=O)N[C@@H]1C[C@H](N)[C@@H](O[C@H]2O[C@H](CN)[C@@H](O)[C@H](O)[C@H]2O)[C@H](O)[C@H]1O[C@H]1O[C@H](CO)[C@@H](O)[C@H](N)[C@H]1O` [AMIKACIN], the MIC in [1] (ATCC 25923, 24 h) was found to be 256 µg/mL (≈ 437 µM); in [3] (ATCC 13315, 24 h), 512 µg/mL (≈ 874 µM); in assay [4] (setting [24]), 256 µg/mL (≈ 437 µM); in assay [5] (Escherichia coli, 27, 24 h) it was 128 µg/mL (≈ 219 µM); in [6] (ATCC 4083, 24 h), 256 µg/mL (≈ 437 µM).

As to `CCO/N=C1\C(=O)C(C)=C2OC=C(CCC=C(C)C)c3ccc(C)c1c32`, the “growth inhibition (GI)” value in [7], in assay [8] and in assay [9] was “inactive” each time. Also, the minimal inhibitory concentration (MIC) in assay [1] (ATCC 25923, 24 h) stood at 32 µg/mL (≈ 91.1 µM); in assay [2] (ATCC 10536, 24 h), 512 µg/mL (≈ 1460 µM); in assay [3] (ATCC 13315, 24 h), 512 µg/mL (≈ 1460 µM); in assay [4] (setting [24]), 64 µg/mL (≈ 182 µM); in assay [5] (Escherichia coli, 27, 24 h), 128 µg/mL (≈ 364 µM); in assay [6] (ATCC 4083, 24 h), 16 µg/mL (≈ 45.5 µM).

Turning to `CC(C)=CCCC1=COC2=C(C)C(=O)C(=O)c3c(C)ccc1c32`, the MIC is not below 1020 µg/mL in [10]; not below 1020 µg/mL in assay [11]; not below 1020 µg/mL in [12]; not below 1020 µg/mL in assay [13]; 64 µg/mL (≈ 208 µM) in [1] (ATCC 25923, 24 h); 128 µg/mL (≈ 415 µM) in assay [2] (ATCC 10536, 24 h). In addition, the MIC is not below 1020 µg/mL in assay [17]; not below 1020 µg/mL in [18]; not below 1020 µg/mL in assay [19]; 16 µg/mL (≈ 51.9 µM) in assay [3] (ATCC 13315, 24 h); not below 1020 µg/mL in [20]; not below 1020 µg/mL in assay [21]. The MIC in assay [22] was not below 1020 µg/mL; in assay [4] (setting [24]), 128 µg/mL (≈ 415 µM); in assay [23], not below 1020 µg/mL; in assay [5] (Escherichia coli, 27, 24 h), 256 µg/mL (≈ 830 µM); in assay [6] (ATCC 4083, 24 h), 32 µg/mL (≈ 104 µM). Besides, the inhibition of growth at 5 µg/mL in assay [14], in [15] and in assay [16] was 75% throughout.

As for `CC(C)=CCCC1=COC2=C(C)C(=O)/C(=N\Nc3ccccc3)c3c(C)ccc1c32`, the “growth inhibition (GI)” value in assay [7], in assay [8] and in [9] was “inactive” each time. Further, the MIC in [1] (ATCC 25923, 24 h) is 256 µg/mL (≈ 642 µM); in [2] (ATCC 10536, 24 h) it was not below 1020 µg/mL; in assay [3] (ATCC 13315, 24 h), not below 1020 µg/mL; in [4] (setting [24]) it was not below 1020 µg/mL; in assay [5] (Escherichia coli, 27, 24 h) it was not below 1020 µg/mL; in assay [6] (ATCC 4083, 24 h), 512 µg/mL (≈ 1280 µM).
